Data published in ChEMBL document CHEMBL1649406, “Synthesis and anti-mycobacterial activities of triazoloquinolones” (Eur J Med Chem, 2011).
≈ marks a conversion by molar mass, not a printed value.

How the values were obtained:
Klebsiella pneumoniae = test: Antibacterial activity against Klebsiella pneumoniae after 18 to 24 hrs by broth microdilution method; assay type: functional
How it was run: (§1)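 Broth microdilution per CLSI; compounds dissolved in DMSO at 10 mg/mL stock, serially diluted in Mueller Hinton Broth, mixed with equal volume of bacterial inoculum (final […]); incubated 37 °C for 18–24 h; MIC taken as lowest concentration preventing visible growth; duplicate determinations.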

Candida albicans = test: Antifungal activity against Candida albicans after 48 hrs by NCCLS method; assay type: functional
How it was run: (§2)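 NCCLS yeast broth dilution; inocula from 48 h, 35 °C Sabouraud agar cultures diluted to 10⁶ CFU/mL; compounds from 10 mg/mL DMSO stock serially diluted in RPMI-1640, added to equal volume of fungal suspension in round-bottom microplates; incubated 35 °C for 48–72 h; MIC in duplicate.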

[1] = test system: Staphylococcus epidermidis; test: Antibacterial activity against Staphylococcus epidermidis after 18 to 24 hrs by broth microdilution method; assay type: functional; how it was run: as §1
Acinetobacter baumannii = test: Antibacterial activity against Acinetobacter baumannii after 18 to 24 hrs by broth microdilution method; assay type: functional; how it was run: as §1
Pseudomonas aeruginosa = test: Antibacterial activity against Pseudomonas aeruginosa after 18 to 24 hrs by broth microdilution method; assay type: functional; how it was run: as §1
[2] = test system: Stenotrophomonas maltophilia; test: Antibacterial activity against Stenotrophomonas maltophilia after 18 to 24 hrs by broth microdilution method; assay type: functional; how it was run: as §1
[3] = test system: Mycobacterium tuberculosis; test: Antimycobacterial activity against Mycobacterium tuberculosis H37Ra by twofold agar dilution method; assay type: functional
How it was run: (§3)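 Strains grown in Middlebrook 7H11 with OADC. Suspensions at McFarland 1 turbidity were diluted 1:10, 1:100 and 1:10,000 in Middlebrook 7H9. These were inoculated onto duplicate Middlebrook 7H11 plates containing serial concentrations of compound.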

[4] = test system: Mycobacterium tuberculosis; test: Antimycobacterial activity against Mycobacterium tuberculosis H37Rv by twofold agar dilution method; assay type: functional; how it was run: as §3
Enterococcus faecalis = test: Antibacterial activity against Enterococcus faecalis after 18 to 24 hrs by broth microdilution method; assay type: functional; how it was run: as §1
[5] = test system: Mycolicibacterium smegmatis; test: Antimycobacterial activity against Mycobacterium smegmatis MC2 155 after 72 hrs by broth microdilution method; assay type: functional; conditions: str. MC2 155, 72 h
How it was run: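 Strains were pre-grown in Middlebrook 7H11 with OADC. The microdilution assay ran in sealed 96-well plates at 37 °C and was read after 72 h for M. smegmatis mc²155 and after 7 days for M. bovis BCG.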

Enterobacter cloacae = test: Antibacterial activity against Enterobacter cloacae after 18 to 24 hrs by broth microdilution method; assay type: functional; how it was run: as §1
Escherichia coli = test: Antibacterial activity against Escherichia coli after 18 to 24 hrs by broth microdilution method; assay type: functional; how it was run: as §1
Staphylococcus aureus = test: Antibacterial activity against Staphylococcus aureus after 18 to 24 hrs by broth microdilution method; assay type: functional; how it was run: as §1
Candida tropicalis = test: Antifungal activity against Candida tropicalis after 48 hrs by NCCLS method; assay type: functional; how it was run: as §2
[6] = Cytotoxicity against human MT4 cells after 96 hrs by MTT assay; assay type: cell-based
How it was run: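 Exponentially growing MT-4 cells (CD4+ T-cells carrying integrated HTLV-1) seeded at 1 × 10⁵ cells/mL in RPMI-1640 with 10% FCS, penicillin and streptomycin; exposed to serial compound dilutions at 37 °C, humidified 5% CO₂; viability read by MTT after 96 h; CC50 derived.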

| SMILES | MIC (Klebsiella pneumoniae) [µg/mL] | MIC (Candida albicans) [µg/mL] | MIC [1] [µg/mL] | MIC (Acinetobacter baumannii) [µg/mL] | MIC (Pseudomonas aeruginosa) [µg/mL] | MIC [2] [µg/mL] | MIC [3] [µg/mL] | MIC [4] [µg/mL] | MIC (Enterococcus faecalis) [µg/mL] | MIC [5] [µg/mL] | MIC (Enterobacter cloacae) [µg/mL] | MIC (Escherichia coli) [µg/mL] | MIC (Staphylococcus aureus) [µg/mL] | MIC (Candida tropicalis) [µg/mL] | CC50 at 96 h [6] [µg/mL] |
| --- | --- | --- | --- | --- | --- | --- | --- | --- | --- | --- | --- | --- | --- | --- | --- |
| CCOC(=O)c1cn(C)c2c(ccc3c2nnn3Cc2ccccc2)c1=O | > 64 | > 64 | > 64 | > 64 | > 64 | > 64 | > 128 | 64 (≈ 177 µM) | > 64 | > 128 | > 64 | > 64 | > 64 | > 64 |  |
| C=CCn1cc(C(=O)OCC)c(=O)c2ccc3c(nnn3Cc3ccccc3)c21 | > 64 | > 64 | > 64 | > 64 | > 64 | > 64 | > 128 | 64 (≈ 165 µM) | > 64 | > 128 | > 64 | > 64 | > 64 | > 64 |  |
| CCOC(=O)c1cn(CC2CCC2)c2c(ccc3c2nnn3C)c1=O | > 64 | > 64 | > 64 | > 64 | > 64 | > 64 | > 128 | 64 (≈ 188 µM) | > 64 | > 128 | > 64 | > 64 | > 64 | > 64 |  |
| CCCCn1cc(C(=O)O)c(=O)c2ccc3c(nnn3Cc3ccccc3)c21 | > 64 | > 64 | > 64 | > 64 | > 64 | > 64 | 64 (≈ 170 µM) | 64 (≈ 170 µM) | > 64 | > 128 | > 64 | > 64 | > 64 | > 64 |  |
| C=C(C)Cn1cc(C(=O)O)c(=O)c2ccc3c(nnn3C)c21 | > 64 | > 64 | > 64 | > 64 | > 64 | > 64 | 32 (≈ 107 µM) | 64 (≈ 215 µM) | > 64 | 64 (≈ 215 µM) | > 64 | > 64 | > 64 | > 64 |  |
| CCOC(=O)c1cn(CC2CC2)c2c(ccc3c2nnn3C)c1=O | > 64 | > 64 | > 64 | > 64 | > 64 | > 64 | > 128 | 64 (≈ 196 µM) | > 64 | > 128 | > 64 | > 64 | > 64 | > 64 |  |
| Cn1nnc2c3c(ccc21)c(=O)c(C(=O)O)cn3CC1CCC1 | > 64 | > 64 | > 64 | > 64 | > 64 | > 64 | 16 (≈ 51.2 µM) | 32 (≈ 102 µM) | > 64 | 64 (≈ 205 µM) | > 64 | > 64 | > 64 | > 64 |  |
| Cn1cc(C(=O)O)c(=O)c2ccc3c(nnn3Cc3ccccc3)c21 | > 64 | > 64 | > 64 | > 64 | > 64 | > 64 | 4 (≈ 12 µM) | 8 (≈ 23.9 µM) | > 64 | 32 (≈ 95.7 µM) | > 64 | > 64 | > 64 | > 64 | > 100 |
| Cn1cc(C(=O)O)c(=O)c2ccc3c(nnn3C)c21 | > 64 | > 64 | > 64 | > 64 | > 64 | > 64 | 0.5 (≈ 1.94 µM) | 0.5 (≈ 1.94 µM) | > 64 | 5 (≈ 19.4 µM) | > 64 | > 64 | > 64 | > 64 | > 100 |
| O=C(O)c1cn(C2CC2)c2cc(N3CCNCC3)c(F)cc2c1=O [CIPROFLOXACIN] |  |  |  |  |  |  | 0.5 (≈ 1.51 µM) | 0.5 (≈ 1.51 µM) |  | 0.125 (≈ 0.377 µM) |  |  |  |  |  |
| CCOC(=O)c1cn(C(C)(C)C)c2c(ccc3c2nnn3C)c1=O | > 64 | > 64 | > 64 | > 64 | > 64 | > 64 | 4 (≈ 12.2 µM) | 32 (≈ 97.5 µM) | > 64 | 16 (≈ 48.7 µM) | > 64 | > 64 | > 64 | > 64 |  |
| CC[C@@H](CO)NCCN[C@@H](CC)CO [ETHAMBUTOL] |  |  |  |  |  |  | 4 (≈ 19.6 µM) | 5 (≈ 24.5 µM) |  | 0.5 (≈ 2.45 µM) |  |  |  |  |  |
| CCCCn1cc(C(=O)OCC)c(=O)c2ccc3c(nnn3Cc3ccccc3)c21 | > 64 | > 64 | > 64 | > 64 | > 64 | > 64 | 32 (≈ 79.1 µM) | 64 (≈ 158 µM) | > 64 | > 128 | > 64 | > 64 | > 64 | > 64 |  |
| CCn1cc(C(=O)O)c(=O)c2ccc3c(nnn3Cc3ccccc3)c21 | > 64 | > 64 | > 64 | > 64 | > 64 | > 64 | 8 (≈ 23 µM) | 64 (≈ 184 µM) | > 64 | 64 (≈ 184 µM) | > 64 | > 64 | > 64 | > 64 |  |
| Cn1nnc2c3c(ccc21)c(=O)c(C(=O)O)cn3CC1CC1 | > 64 | > 64 | > 64 | > 64 | > 64 | > 64 | 16 (≈ 53.6 µM) | 32 (≈ 107 µM) | > 64 | 64 (≈ 215 µM) | > 64 | > 64 | > 64 | > 64 |  |
| C=CCn1cc(C(=O)O)c(=O)c2ccc3c(nnn3Cc3ccccc3)c21 | > 64 | > 64 | > 64 | > 64 | > 64 | > 64 | 4 (≈ 11.1 µM) | 64 (≈ 178 µM) | > 64 | > 128 | > 64 | > 64 | > 64 | > 64 |  |
| Cn1nnc2c3c(ccc21)c(=O)c(C(=O)O)cn3C(C)(C)C | > 64 | > 64 | > 64 | > 64 | > 64 | > 64 | 8 (≈ 26.6 µM) | 16 (≈ 53.3 µM) | > 64 | 32 (≈ 107 µM) | > 64 | > 64 | > 64 | > 64 | > 100 |
| CCOC(=O)c1cn(CC)c2c(ccc3c2nnn3Cc2ccccc2)c1=O | > 64 | > 64 | > 64 | > 64 | > 64 | > 64 | > 128 | 64 (≈ 170 µM) | > 64 | > 128 | > 64 | > 64 | > 64 | > 64 |  |
| CO[C@H]1/C=C/O[C@@]2(C)Oc3c(C)c(O)c4c(O)c(c(/C=N/N5CCN(C)CC5)c(O)c4c3C2=O)NC(=O)/C(C)=C\C=C\[C@H](C)[C@H](O)[C@@H](C)[C@@H](O)[C@@H](C)[C@H](OC(C)=O)[C@@H]1C [RIFAMPIN] |  |  |  |  |  |  | ≤ 0.06 | < 0.5 |  | 8 (≈ 9.72 µM) |  |  |  |  |  |
| CN[C@@H]1[C@H](O[C@H]2[C@H](O[C@H]3[C@H](O)[C@@H](O)[C@H](N=C(N)N)[C@@H](O)[C@@H]3N=C(N)N)O[C@@H](C)[C@]2(O)C=O)O[C@@H](CO)[C@H](O)[C@H]1O [STREPTOMYCIN] |  |  |  |  |  |  | 1 (≈ 1.72 µM) | 1 (≈ 1.72 µM) |  |  |  |  |  |  |  |
| C=C(C)Cn1cc(C(=O)OCC)c(=O)c2ccc3c(nnn3C)c21 | > 64 | > 64 | > 64 | > 64 | > 64 | > 64 | > 128 | 64 (≈ 196 µM) | > 64 | > 128 | > 64 | > 64 | > 64 | > 64 |  |
